Assay results as given in ChEMBL document CHEMBL1123827, “Alpha 2-adrenergic agonists/antagonists: the synthesis and structure-activity relationships of a series of indolin-2-yl and tetrahydroquinolin-2-yl imidazolines” (J Med Chem, 1987).

Experiments:
[1] = biological target: T1, Adrenergic receptor alpha-2 (Rattus norvegicus, UniProt P22086+P19328+P22909); test: The compound was evaluated for the alpha-2 adrenergic receptor activity in rat vas deferens.
T1 sequence (P22086 whole entry): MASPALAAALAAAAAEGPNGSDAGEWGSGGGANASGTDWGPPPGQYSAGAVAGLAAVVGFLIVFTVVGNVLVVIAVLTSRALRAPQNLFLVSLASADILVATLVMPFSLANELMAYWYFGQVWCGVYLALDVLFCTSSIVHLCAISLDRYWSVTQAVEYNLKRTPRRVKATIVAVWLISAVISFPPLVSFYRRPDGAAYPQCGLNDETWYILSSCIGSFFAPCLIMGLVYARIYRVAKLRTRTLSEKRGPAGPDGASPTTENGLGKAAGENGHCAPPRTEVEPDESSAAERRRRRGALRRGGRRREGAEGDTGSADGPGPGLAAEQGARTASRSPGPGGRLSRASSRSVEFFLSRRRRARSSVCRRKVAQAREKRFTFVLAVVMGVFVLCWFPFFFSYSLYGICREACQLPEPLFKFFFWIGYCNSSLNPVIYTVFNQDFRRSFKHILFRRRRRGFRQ
T1 sequence (P19328 whole entry): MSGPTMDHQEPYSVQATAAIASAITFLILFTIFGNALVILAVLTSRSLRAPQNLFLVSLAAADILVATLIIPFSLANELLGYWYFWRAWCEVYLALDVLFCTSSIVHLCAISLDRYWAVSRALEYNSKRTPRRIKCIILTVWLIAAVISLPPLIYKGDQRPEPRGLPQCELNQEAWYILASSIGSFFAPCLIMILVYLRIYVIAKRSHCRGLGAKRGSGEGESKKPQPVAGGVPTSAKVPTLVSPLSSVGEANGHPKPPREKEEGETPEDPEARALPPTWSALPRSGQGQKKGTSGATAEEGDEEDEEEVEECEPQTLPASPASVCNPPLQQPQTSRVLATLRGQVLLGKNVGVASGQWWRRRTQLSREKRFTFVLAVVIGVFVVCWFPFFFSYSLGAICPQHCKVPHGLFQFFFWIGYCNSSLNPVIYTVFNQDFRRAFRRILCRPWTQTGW
T1 sequence (P22909 whole entry): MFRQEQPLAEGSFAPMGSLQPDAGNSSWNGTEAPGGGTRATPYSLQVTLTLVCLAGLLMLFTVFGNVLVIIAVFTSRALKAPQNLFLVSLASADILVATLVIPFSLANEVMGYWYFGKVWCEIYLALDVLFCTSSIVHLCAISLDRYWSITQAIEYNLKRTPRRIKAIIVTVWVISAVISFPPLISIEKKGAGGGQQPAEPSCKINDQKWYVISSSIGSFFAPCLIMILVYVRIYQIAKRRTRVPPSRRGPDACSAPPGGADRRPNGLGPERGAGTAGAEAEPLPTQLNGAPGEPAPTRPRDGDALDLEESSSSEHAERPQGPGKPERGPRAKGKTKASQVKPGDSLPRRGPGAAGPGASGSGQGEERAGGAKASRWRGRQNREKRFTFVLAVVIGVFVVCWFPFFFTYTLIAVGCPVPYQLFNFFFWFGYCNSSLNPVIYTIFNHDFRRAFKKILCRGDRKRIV
How it was run: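 Isolated vasa deferentia from Sprague-Dawley rats (180–250 g) mounted between platinum ring electrodes at 1 g resting tension in oxygenated Krebs at 37 °C. Single-pulse electrical stimulation (1 ms, 0.15 Hz, lowest voltage giving maximal contraction); inhibition of twitch contractions gives IC50 for agonists. Mean of at least three experiments, separate animals.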

[2] = biological target: T1, Adrenergic receptor alpha-2; test: Binding affinity against alpha-2 adrenergic receptor was determined by the displacement of [3H]clonidine from rat brain cortical membranes; assay type: cell membranes, Membrane

IC50 [1]: 179 nM
Ki [2]: 13.2 nM
SMILES: CSC[C@@]1(C2=NCCN2)Cc2ccccc2N1C
